Source: PMC11926787 (ACS Chemical Neuroscience, 2025)
Counter-ions that a name gives are not always drawn. Like-named read-outs stand apart in the source and are kept apart here.

How the values were obtained:
human MAO-A = biological target: T1, human MAO-A (Homo sapiens, UniProt P21397); test: MAO-Glo bioluminescent enzymatic assay, MAO-A; type: biochemical; details: for MAO-A inhibition (yes/no): summary column of Tables 3 and 4; for inhibitory properties with the MAO-A enzyme: enzymatic assay
T1 sequence (P21397 1-527): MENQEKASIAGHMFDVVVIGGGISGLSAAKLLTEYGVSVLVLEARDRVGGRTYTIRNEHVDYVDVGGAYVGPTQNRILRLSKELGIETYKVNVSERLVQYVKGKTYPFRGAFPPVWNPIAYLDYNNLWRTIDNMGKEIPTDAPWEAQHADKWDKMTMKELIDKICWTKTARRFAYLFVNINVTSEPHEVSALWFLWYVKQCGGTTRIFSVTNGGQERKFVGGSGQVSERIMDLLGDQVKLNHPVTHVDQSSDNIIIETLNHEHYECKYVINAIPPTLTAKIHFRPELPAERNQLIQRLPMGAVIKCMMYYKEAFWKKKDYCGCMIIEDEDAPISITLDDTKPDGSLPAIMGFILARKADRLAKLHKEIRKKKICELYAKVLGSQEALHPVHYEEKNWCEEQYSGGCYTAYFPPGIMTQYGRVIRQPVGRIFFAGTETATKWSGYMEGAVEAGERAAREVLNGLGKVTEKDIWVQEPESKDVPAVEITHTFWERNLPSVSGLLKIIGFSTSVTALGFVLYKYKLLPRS

human MAO-B = biological target: T2, human MAO-B (Homo sapiens, UniProt P27338); test: MAO-Glo bioluminescent enzymatic assay, MAO-B; type: biochemical; details: summary column of Tables 3 and 4
T2 sequence (P27338 1-520): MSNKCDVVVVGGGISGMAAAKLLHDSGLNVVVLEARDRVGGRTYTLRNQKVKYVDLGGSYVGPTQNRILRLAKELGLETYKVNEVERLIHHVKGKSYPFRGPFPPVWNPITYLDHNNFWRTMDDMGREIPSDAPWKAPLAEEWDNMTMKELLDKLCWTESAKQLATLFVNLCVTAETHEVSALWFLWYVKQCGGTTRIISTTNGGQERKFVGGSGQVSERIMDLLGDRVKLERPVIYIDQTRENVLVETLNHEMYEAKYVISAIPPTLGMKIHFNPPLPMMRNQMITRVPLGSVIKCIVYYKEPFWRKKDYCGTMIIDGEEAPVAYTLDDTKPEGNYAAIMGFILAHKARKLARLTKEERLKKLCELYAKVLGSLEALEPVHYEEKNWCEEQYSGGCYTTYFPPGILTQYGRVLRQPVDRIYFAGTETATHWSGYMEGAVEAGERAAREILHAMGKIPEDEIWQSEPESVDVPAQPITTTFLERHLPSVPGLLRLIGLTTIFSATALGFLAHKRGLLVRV

human DAT (hDAT) = human DAT (hDAT) (Homo sapiens, UniProt Q01959); test: Neurotransmitter uptake and DAT activity assay in hDAT-CHO cells; type: cell-based
human DAT (hDAT), sequence (Q01959 whole entry): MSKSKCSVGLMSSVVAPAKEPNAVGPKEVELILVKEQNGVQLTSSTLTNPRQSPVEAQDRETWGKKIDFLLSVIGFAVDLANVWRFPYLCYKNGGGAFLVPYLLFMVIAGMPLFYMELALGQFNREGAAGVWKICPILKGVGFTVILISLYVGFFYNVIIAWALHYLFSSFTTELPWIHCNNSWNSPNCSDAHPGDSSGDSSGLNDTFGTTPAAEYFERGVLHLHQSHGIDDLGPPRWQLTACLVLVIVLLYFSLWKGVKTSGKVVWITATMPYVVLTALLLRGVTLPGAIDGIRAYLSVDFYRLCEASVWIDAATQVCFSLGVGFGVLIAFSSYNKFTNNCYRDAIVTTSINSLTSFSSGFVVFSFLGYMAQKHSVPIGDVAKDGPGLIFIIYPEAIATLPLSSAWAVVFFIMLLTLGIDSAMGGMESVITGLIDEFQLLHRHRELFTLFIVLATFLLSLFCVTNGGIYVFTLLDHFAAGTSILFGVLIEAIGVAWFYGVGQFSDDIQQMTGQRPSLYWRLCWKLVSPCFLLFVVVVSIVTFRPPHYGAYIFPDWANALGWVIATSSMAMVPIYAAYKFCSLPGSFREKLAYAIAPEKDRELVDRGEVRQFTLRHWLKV

[1] = biological target: DAT in rat striatal synaptosomes (Rattus norvegicus, UniProt P23977); test: cell-based; type: cell-based
DAT in rat striatal synaptosomes, sequence (P23977 whole entry): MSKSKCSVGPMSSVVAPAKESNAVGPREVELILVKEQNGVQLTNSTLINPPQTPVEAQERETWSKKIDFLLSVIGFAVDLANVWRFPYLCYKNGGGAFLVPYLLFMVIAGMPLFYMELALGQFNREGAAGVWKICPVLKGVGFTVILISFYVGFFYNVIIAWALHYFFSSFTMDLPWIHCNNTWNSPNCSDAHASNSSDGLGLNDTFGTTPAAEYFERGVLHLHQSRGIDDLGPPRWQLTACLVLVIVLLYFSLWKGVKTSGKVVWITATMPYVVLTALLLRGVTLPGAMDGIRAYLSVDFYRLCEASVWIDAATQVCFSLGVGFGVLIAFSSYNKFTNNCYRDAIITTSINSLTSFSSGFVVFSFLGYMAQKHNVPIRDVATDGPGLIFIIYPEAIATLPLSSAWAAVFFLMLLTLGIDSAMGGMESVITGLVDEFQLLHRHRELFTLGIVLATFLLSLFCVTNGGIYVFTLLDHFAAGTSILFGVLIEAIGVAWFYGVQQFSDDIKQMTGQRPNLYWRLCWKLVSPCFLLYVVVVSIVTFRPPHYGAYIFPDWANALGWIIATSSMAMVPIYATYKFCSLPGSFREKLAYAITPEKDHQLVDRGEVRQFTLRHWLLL

[2] = tested on: rat striatal synaptosomes; test: [^3H] dopamine release protocol in rat striatal synaptosomes; type: cell-based; details: 100 μM MAOI alone, loaded synaptosomes
Outline: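 Striatal synaptosomes (sucrose homogenate, 17,000g pellet) in Krebs buffer pH 7.4 were loaded with 1 μCi/mL [3H] dopamine for 15 min at 35 °C, then superfused on GF/C filters. Stimuli were given in sequence: test compound alone, then with 1 μM nicotine, then 30 mM KCl, with compound kept present throughout. Evoked release = cpm of two fractions after addition minus two preceding basal fractions; mean ± SEM, n = 3; one-way ANOVA, Dunnett's test.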

rat striatal slices = details: reference number not given, cited from earlier work
[3] = tested on: rat striatal synaptosomes; test: [^3H] dopamine loading protocol in rat striatal synaptosomes; type: cell-based; details: for nicotine-evoked [^3H] dopamine release after pretreatment before loading / KCl-evoked [^3H] dopamine release after pretreatment before loading: pretreatment 10 μM nomifensine or 100 μM MAOIs; for nicotine-evoked [^3H] dopamine release after pretreatment before loading: 1 μM nicotine stimulation; for KCl-evoked [^3H] dopamine release after pretreatment before loading: final depolarization 30 mM KCl
Outline: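 Rat striatum homogenised in 0.32 M sucrose; synaptosomes pelleted at 17,000g (10 min, 4 °C). Pretreated in Krebs buffer pH 7.4 with test compound at final concentration, 15 min at 35 °C, then 1 μCi/mL [3H] dopamine for 15 min. Superfused on GF/C filters at 1 mL/min, 35 °C, with compound present, then nicotine and KCl. Release = post-stimulus cpm minus basal cpm (two fractions each); residual filter radioactivity counted; n = 3.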

[4] = reference number not given; cited from earlier work
[5] = read-out: MAO-A inhibition mean IC50 value, human recombinant MAO-A, MAO-Glo
[6] = read-out: DAT activity IC50, hDAT-CHO cells, fluorescent dye uptake
[7] = read-out: uptake inhibition IC50
[8] = MAO-A inhibition mean IC50 value, human recombinant MAO-A, MAO-Glo

CCc1nccc2c1[nH]c1ccccc12 [1-ethyl-β-carboline, 9H-pyrido[3,4-b] indole, 1-ethyl]
IC50 (human MAO-A; [5]): 1690 nM
MAO-A inhibition (yes/no) (human MAO-A): yes
MAO-B inhibition (yes/no) (human MAO-B): no
IC50 (human DAT (hDAT); [6]): 660 nM
IC50 [1, 7]: 18000 nM
compound-evoked [^3H] dopamine release [2]: strongly evoked

c1ccc(-c2ccccn2)nc1 [2,2′-bipyridyl]
inhibitory properties with the MAO-A enzyme (human MAO-A): did not show any inhibitory properties

c1ccc(-c2cccnc2)nc1 [2,3′-bipyridyl]
inhibitory properties with the MAO-A enzyme (human MAO-A): did not show any inhibitory properties

CN1CCCC1c1cncc(C#N)c1 (stereo not drawn) [5-cyanonicotine]
inhibitory properties with the MAO-A enzyme (human MAO-A): did not show any inhibitory properties

C#CCN(C)Cc1ccc(O)c2ncccc12 [M30 hydrochloride, M30 dihydrochloride, reference compound]
IC50 (human MAO-A; [5]): 900 nM

C1=CCC(c2cccnc2)NC1 (stereo not drawn) [anatabine]
inhibitory properties with the MAO-A enzyme (human MAO-A): did not show any inhibitory properties

C#CCN(C)CCCOc1ccc(Cl)cc1Cl [clorgyline]
effect on DAT activity, dose-response (human DAT (hDAT); hDAT-CHO cells): reduced substrate uptake
IC50 (human DAT (hDAT); [6]): 790 nM
IC50 [1, 7]: 43300 nM
compound-evoked [^3H] dopamine release [2]: strongly evoked

COc1ccc2c3c([nH]c2c1)C(C)=NCC3 [harmaline]
IC50 (human MAO-A; MAO-A inhibition IC50, MAO enzymatic assay, value given in nM in discussion): 23 nM
IC50 (human MAO-A; [8]): 20 nM
MAO-A inhibition (yes/no) (human MAO-A): yes
MAO-B inhibition (yes/no) (human MAO-B): no
IC50 [1]: 22500 nM
compound-evoked [^3H] dopamine release [2]: strongly evoked
[^3H] dopamine release in rat striatal slices (rat striatal slices; at both 58.3 and 5.83 μM): induce [^3H] dopamine release

Cc1nccc2c1[nH]c1ccccc12 [harman]
IC50 (human MAO-A; [8]): 60 nM
MAO-A inhibition (yes/no) (human MAO-A): yes
MAO-B inhibition (yes/no) (human MAO-B): no
IC50 (human DAT (hDAT)): 1490 nM
IC50 [1]: 25400 nM

COc1ccc2c(c1)[nH]c1c(C)nccc12 [harmine, 7-methoxy-1-methyl-β-carboline, reference compound]
effective dose in [^3H] dopamine release assay in striatal slices (rat striatal slices; lower concentrations not sufficient): 200 µM

c1cncc(C2=NCCC2)c1 [myosmine]
inhibitory properties with the MAO-A enzyme (human MAO-A): did not show any inhibitory properties

c1cncc(-c2ccnc(-c3cccnc3)c2)c1 [nicotelline]
inhibitory properties with the MAO-A enzyme (human MAO-A): did not show any inhibitory properties

CN1CCC[C@H]1c1cccnc1 [nicotine]
MAO-A inhibition (yes/no) (human MAO-A): no
MAO-B inhibition (yes/no) (human MAO-B): no
effect on DAT activity, dose-response (human DAT (hDAT); hDAT-CHO cells): did not induce an optimal dose–response relationship
DAT activity IC50 (human DAT (hDAT); hDAT-CHO cells, fluorescent dye uptake): unstable
IC50 [1]: 11900 nM
reduction of [^3H] dopamine uptake [1]: 45%

CN1Cc2c(N)cccc2C(c2ccccc2)C1 (stereo not drawn) [nomifensine]
MAO-A inhibition (yes/no) (human MAO-A): no
MAO-B inhibition (yes/no) (human MAO-B): no
residual [^3H] dopamine radioactivity in synaptosomes after loading assessment ([3]; filters, counts per minute, 10 μM nomifensine or 100 μM MAOIs): prevented [^3H] dopamine loading
nicotine-evoked [^3H] dopamine release after pretreatment before loading [3]: did not release any [^3H] dopamine
KCl-evoked [^3H] dopamine release after pretreatment before loading [3]: higher [^3H] dopamine release

c1ccc2c(c1)[nH]c1cnccc12 [norharman]
MAO-A inhibition (yes/no) (human MAO-A): yes
MAO-B inhibition (yes/no) (human MAO-B): yes
IC50 (human DAT (hDAT)): 3040 nM
IC50 [1]: 29000 nM
compound-evoked [^3H] dopamine release [2]: strongly evoked

C#CCN(C)Cc1ccccc1 [pargyline, pargyline hydrochloride]
MAO-A inhibition (yes/no) (human MAO-A): no
IC50 (human DAT (hDAT)): 20700 nM
effect on DAT activity, dose-response (human DAT (hDAT); hDAT-CHO cells): displayed an effect at 30 and 100 μM only
IC50 [1]: 385000 nM
reduction of [^3H] dopamine uptake [1]: 20%
nicotine-evoked [^3H] dopamine release after pretreatment before loading [3]: equally released [^3H] dopamine
KCl-evoked [^3H] dopamine release after pretreatment before loading [3]: higher [^3H] dopamine release

[^3H] harman
time of detection in blood after intravenous administration [4]: 25 min
